One test relates to Staphylococcus aureus. Kind of test: Antibacterial activity against methicillin-resistant Staphylococcus aureus isolate 1 B690208 after 24 hrs. The test is classed as functional. To be noted: isolate 1 B690208, 24 h. Put shortly: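 MIC determined against MRSA; vancomycin and fusidic acid served as positive controls.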
A further test has as its system Streptococcus pneumoniae. Put plainly: Antibacterial activity against Streptococcus pneumoniae ATCC 49619 after 24 hrs. Type of test: functional. As to conditions: ATCC 49619, 24 h.
The next test deals with Escherichia coli. Kind of test: Antibacterial activity against Escherichia coli isolate 13 V676803 after 24 hrs. The test is classed as functional. As to conditions: isolate 13 V676803, 24 h.
Another test has as its system Klebsiella pneumoniae. Put plainly: Antibacterial activity against Klebsiella pneumoniae isolate 18 B224106 after 24 hrs. Type of test: functional. To be noted: isolate 18 B224106, 24 h.
The subject of another test is Pseudomonas aeruginosa. Put plainly: Antibacterial activity against Pseudomonas aeruginosa isolate 22 V143708 after 24 hrs. Type of test: functional. As to conditions: isolate 22 V143708, 24 h.
For a further test, the system named is HaCaT. Kind of test: Cytotoxicity against human HaCaT cells by Cell titre-blue assay. Type of test: cell-based. In short, it runs like this:
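Nontumorigenic human keratinocyte HaCaT cells were tested with mitoxantrone as the positive control, and results are reported as IC50 in μM.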

One may read the MIC as the smallest concentration in the dilution series that meets the test's criterion for growth inhibition. For orientation: IC50 means the concentration that gives 50% inhibition.

≈ marks a conversion by molar mass, not a printed value.

With `CCCCC(Cl)CCCC[C@H](C)[C@@H](OC(C)=O)c1cc(O)cc(O)c1` (some centres undefined), the MIC against Staphylococcus aureus was 8.6 µM (≈ 3.19 µg/mL); in the test on Streptococcus pneumoniae, 17 µM (≈ 6.31 µg/mL); in the test with Escherichia coli, over 135 µM; against Klebsiella pneumoniae, over 135 µM; in the test on Pseudomonas aeruginosa it was over 135 µM. The molecule further registered an IC50 with HaCaT of 100 µM.

Turning to `O=C1c2c(O)ccc(O)c2C(=O)c2c(NCCNCCO)ccc(NCCNCCO)c21` [MITOXANTRONE], half-maximal inhibition in the test on HaCaT (IC50) required 3.9 µM.

As to `CN[C@@H](CC(C)C)C(=O)N[C@H]1C(=O)N[C@@H](CC(N)=O)C(=O)N[C@H]2C(=O)N[C@H]3C(=O)N[C@H](C(=O)N[C@@H](C(=O)O)c4cc(O)cc(O)c4-c4cc3ccc4O)[C@H](O)c3ccc(c(Cl)c3)Oc3cc2cc(c3O[C@H]2O[C@@H](CO)[C@H](O)[C@@H](O)[C@@H]2O[C@@H]2C[C@@](C)(N)[C@@H](O)[C@@H](C)O2)Oc2ccc(cc2Cl)[C@H]1O`, the MIC in the test with Streptococcus pneumoniae worked out at 3.8 µM (≈ 5.51 µg/mL).

On to `CCCC[C@H]1CCCC[C@H](C)[C@@H](O)c2cc(O)c(c(O)c2)[C@@H](CCCC)CCCC[C@H](C)[C@@H](O)c2cc(O)c1c(O)c2` [CYLINDROCYCLOPHANE A], for which the MIC in the test with Staphylococcus aureus is 0.1 µM (≈ 0.0585 µg/mL); against Streptococcus pneumoniae it was 0.3 µM (≈ 0.175 µg/mL); with Escherichia coli, over 85 µM; against Klebsiella pneumoniae, over 85 µM; in the test with Pseudomonas aeruginosa it was over 85 µM. In the test with HaCaT, this molecule came in with an IC50 of 5 µM.

`CC(=O)O[C@H]1C[C@@]2(C)[C@@H](C[C@@H](O)[C@H]3[C@@]4(C)CC[C@@H](O)[C@@H](C)[C@@H]4CC[C@@]32C)/C1=C(\CCC=C(C)C)C(=O)O` [FUSIDIC ACID] displayed an MIC with Staphylococcus aureus of 1.4 µM (≈ 0.723 µg/mL).

`CCCC[C@H]1CCCC[C@H](C)[C@@H](OC(C)=O)c2cc(O)c(c(O)c2)[C@@H](CCCC)CCCC[C@H](C)[C@@H](OC(C)=O)c2cc(O)c1c(O)c2`: the MIC is 0.9 µM (≈ 0.602 µg/mL) with Staphylococcus aureus; 2.4 µM (≈ 1.61 µg/mL) in the test with Streptococcus pneumoniae; over 75 µM in the test with Escherichia coli; over 75 µM with Klebsiella pneumoniae; over 75 µM in the test with Pseudomonas aeruginosa. This molecule registered an IC50 with HaCaT of 11 µM.

As for `CCCC[C@H]1CCCC[C@H](C)[C@@H](O)c2cc(O)c(c(O)c2)[C@@H](CCCC)CCCC[C@H](C)[C@@H](OC(C)=O)c2cc(O)c1c(O)c2`, the MIC is 0.1 µM (≈ 0.0627 µg/mL) with Staphylococcus aureus; 0.3 µM (≈ 0.188 µg/mL) against Streptococcus pneumoniae; over 80 µM against Escherichia coli; over 80 µM against Klebsiella pneumoniae; over 80 µM in the test with Pseudomonas aeruginosa. In the test with HaCaT, inhibition was half-maximal at 2.9 µM (IC50).

With `CCCCC(Cl)CCCC[C@H](C)[C@@H](O)c1cc(O)c([C@@H](CCCC)CCCC[C@H](C)[C@@H](OC(C)=O)c2cc(O)cc(O)c2)c(O)c1` (some centres undefined), the MIC against Staphylococcus aureus, against Streptococcus pneumoniae, against Escherichia coli, against Klebsiella pneumoniae and in the test with Pseudomonas aeruginosa was over 75 µM each time. In the test on HaCaT, this molecule returned an IC50 of 25 µM.

For the molecule `CCCCC(Cl)CCCC[C@H](C)[C@@H](OC(C)=O)c1cc(O)c([C@@H](CCCC)CCCC[C@H](C)[C@@H](OC(C)=O)c2cc(O)cc(O)c2)c(O)c1` (some centres undefined), the MIC against Staphylococcus aureus, with Streptococcus pneumoniae, with Escherichia coli, in the test with Klebsiella pneumoniae and in the test with Pseudomonas aeruginosa was over 71 µM each time. In the test with HaCaT, this molecule gave an IC50 of 25 µM.

For the origin of these results see ChEMBL document CHEMBL3785064, “Cylindrofridins A-C, Linear Cylindrocyclophane-Related Alkylresorcinols from the Cyanobacterium Cylindrospermum stagnale” (J Nat Prod, 2016).
